This note sets out measurements from ChEMBL document CHEMBL1122375, “Synthesis and biological evaluation of 2-fluoro-8-azaadenosine and related compounds” (J Med Chem, 1983).

For one series, the species on record is Bos taurus. In words: Kinetic parameter in calf intestine adenosine deaminase. As to conditions: cattle, in vitro. The format is ADME.
For series [1], the system named is HEp-2. In words: Cytotoxicity against H.Ep cells. The format is functional, cell-based. As to conditions: Homo sapiens. In outline: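 H.Ep.-2 human cell culture cytotoxicity screen. Value is the drug concentration that inhibits cell growth to 50% of untreated controls.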
Series [2] has as its system HEp-2. In words: Cytotoxicity against H.Ep cells in the presence of 0.1 ug/mL pentostatin. The format is functional, cell-based. The note with it: Homo sapiens. In outline:
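H.Ep.-2 cell culture cytotoxicity screen with pentostatin at 0.1 µg/mL in the medium. Value is the drug concentration that inhibits cell growth to 50% of controls.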

For series [3], the system named is P388. In words: Percent increase in life span of P388 leukemia cells (10e6) infected(ip) mice at dose of 6(50) mg/kg, ip: qd 1-9 schedule. It is filed as functional, Mus musculus.
Series [4] relates to P388. In words: Percent increase in life span of P388 leukemia cells (10e6) infected(ip) mice at dose of 400 (400) mg/kg, ip: day 1 only. It is filed as functional, Mus musculus.
For series [5], the system named is P388. In words: Percent increase in life span of P388 leukemia cells (10e6) infected(ip) mice at dose of 50 (200) mg/kg, ip: qd 1-5 schedule.
Series [6] concerns P388. In words: Percent increase in life span of P388 leukemia cells (10e6) infected(ip) mice at dose of 50 (400) mg/kg, ip: qd 1-5 schedule. The format is functional, Mus musculus.

As usually defined, the Vmax is the rate approached at saturating substrate. For the compound `COc1ncnc2c1ncn2[C@@H]1O[C@H](CO)[C@@H](O)[C@@H]1O`, in the series listed under Bos taurus, the Vmax came out at 2 µM/min/mg.
One may read the IC50 as the concentration that inhibits the measured activity by half. On to `Nc1ncnc2c1nnn2[C@@H]1O[C@H](CO)[C@@H](O)[C@H]1O`, for which the results for the IC50 in the series on HEp-2 [1] and in the series with HEp-2 [2] were 0.7 µM and less than 0.02 µM, respectively. Besides, the Vmax in the series filed under Bos taurus worked out at 1500 µM/min/mg.
Regarding `Nc1ncnc2c1nnn2[C@@H]1O[C@H](CO)[C@@H](O)[C@@H]1O`, in the series filed under Bos taurus, the Vmax was found to be 75 µM/min/mg.
One may read the ILS as how much longer treated animals lived than controls. Low values mean little gain in survival, high ones much gain in survival. As for `Nc1nc(N)c2nnn([C@@H]3O[C@H](CO)[C@@H](O)[C@H]3O)c2n1`, the increase in life span (ILS) with P388 [3] was 25%. For the same compound, the IC50 in the series with HEp-2 [1] is 0.7 µM; in the series on HEp-2 [2], more than 20 µM. Also, the Vmax in the series filed under Bos taurus turned out to be 23 µM/min/mg.
`Nc1nc(N)c2ncn([C@@H]3O[C@H](CO)[C@@H](O)[C@H]3O)c2n1`: the Vmax in the series filed under Bos taurus was found to be 119 µM/min/mg.
Consider `Nc1nc(F)nc2c1ncn2[C@@H]1O[C@H](CO)[C@@H](O)[C@H]1O`, for which the maximal velocity (Vmax) in the series listed under Bos taurus turned out to be 0.78 µM/min/mg.
On to `Nc1nc(F)nc2c1nnn2[C@H]1C[C@H](O)[C@@H](CO)O1`, for which, in the series with HEp-2 [1], the IC50 came out at 70 µM.
Turning to `Nc1ncnc2c1nnn2[C@H]1C[C@H](O)[C@@H](CO)O1`, the IC50 in the series with HEp-2 [1] is 10 µM; with HEp-2 [2] it was more than 25 µM. In the series listed under Bos taurus, the Vmax worked out at 2000 µM/min/mg.
On to `COc1ncnc2c1nnn2[C@@H]1O[C@H](CO)[C@@H](O)[C@H]1O`, for which, in the series listed under Bos taurus, the Vmax amounted to 27 µM/min/mg.
Regarding `Nc1nc(O)c2nnn(C3O[C@H](CO)[C@@H](O)[C@H]3O)c2n1` (some centres undefined), inhibition with HEp-2 [1] was half-maximal at 2 µM (IC50).
As for `CSc1nc(N)c2nnn(C3O[C@H](CO)[C@@H](O)[C@H]3O)c2n1` (some centres undefined), the IC50 in the series on HEp-2 [1] was more than 130 µM.
For `CSc1nc(N)c2nn(C3O[C@H](CO)[C@@H](O)[C@H]3O)nc2n1` (some centres undefined), the IC50 in the series with HEp-2 [1] is 25 µM.
For the compound `Nc1nc(N)c2nn(C3O[C@H](CO)[C@@H](O)[C@H]3O)nc2n1` (some centres undefined), in the series on P388 [4], the ILS stood at 0%. The compound also returned an IC50 in the series with HEp-2 [1] of more than 75 µM.
Consider `CS(=O)(=O)c1nc(N)c2nn(C3O[C@H](CO)[C@@H](O)[C@H]3O)nc2n1` (some centres undefined), for which the IC50 in the series with HEp-2 [1] came out at 22 µM.
Still for that read-out and setting: the value for `CCOc1nc(N)c2nnn(C3O[C@H](CO)[C@@H](O)[C@H]3O)c2n1` (some centres undefined) was more than 75 µM.
On to `Nc1nc(F)nc2c1nnn2C1O[C@H](CO)[C@@H](O)[C@H]1O` (some centres undefined), for which the ILS with P388 [5] came out at 21%. The IC50 in the series with HEp-2 [1] and with HEp-2 [2] was 2 µM each time. Besides, in the series filed under Bos taurus, the Vmax is 5 µM/min/mg.
As for `Nc1nc(F)nc2nn(C3O[C@H](CO)[C@@H](O)[C@H]3O)nc12` (some centres undefined), the IC50 with HEp-2 [1] was more than 75 µM.
As to `CS(=O)(=O)c1nc(N)c2nnn(C3O[C@H](CO)[C@@H](O)[C@H]3O)c2n1` (some centres undefined), the ILS with P388 [6] was 38%. The same compound displayed an IC50 in the series on HEp-2 [1] of 14 µM.
Compound `Nc1nc(O)nc2nn(C3O[C@H](CO)[C@@H](O)[C@H]3O)nc12` (some centres undefined) gave a half-maximal inhibitory concentration (IC50) in the series with HEp-2 [1] of more than 75 µM.
Same read-out and setting: the value for `Nc1nc(O)c2[nH]nnc2n1` [8-AZAGUANINE] was 2 µM.
`Nc1ncnc2c1ncn2[C@@H]1O[C@H](CO)[C@@H](O)[C@H]1O` [ADENOSINE]: the Vmax in the series filed under Bos taurus is 435 µM/min/mg.
As for `Nc1ncnc2c1ncn2[C@@H]1O[C@H](CO)[C@@H](O)[C@@H]1O` [VIDARABINE], the Vmax in the series listed under Bos taurus stood at 94 µM/min/mg.
